Here are results for eleven compounds from ChEMBL document CHEMBL1143049, “Preparation, biological activity and endogenous occurrence of N6-benzyladenosines” (Bioorg Med Chem, 2007).

pIC50: −log10 of the molar value.

In assay [1] the test system is G-361. Put plainly: Antitumor activity against human G361 cells after 72 hrs by Calcein AM assay. The settings on record: G-361, 72 h. The assay is classed as functional, cell-based. The procedure, abridged:
(§1)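 Cells grown in DMEM at 37 °C under 5% CO2. Compounds added after 12 h preincubation in 96-well plates, final 0.5-170 μM, with 0.6% final DMSO, then 72 h exposure. Viable cells stained with Calcein AM for 1 h and read at 485/538 nm. IC50 (concentration lethal to 50% of cells) taken from dose-response curves. Run in quadruplicate.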

Assay [2] can be described thus: Cytotoxicity against mouse NIH 3T3 cells after 72 hrs by Calcein AM assay. The assay is classed as cell-based. The settings on record: NIH3T3, 72 h. The procedure, abridged:
as §1

Assay [3] has as its system Amaranthus. Put plainly: Cytokinin activity in Amaranthus cotyledons assessed as dark induction of betacyanin synthesis at 0.01 mmol/L relative to 6-Benzylaminopurine. The assay is classed as functional. The procedure, abridged:
(§2)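 Dark induction of betacyanin in excised Amaranthus cotyledons. DMSO stock brought to 10^-3 M in water, diluted into assay medium (DMSO ≤0.2%). Tested over 10^-4 to 10^-8 M, five replicates per concentration, assay repeated at least three times. Response at the optimal concentration expressed relative to BAP at its optimum (set to 100).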

The subject of assay [4] is Triticum aestivum. Put plainly: Cytokinin activity in wheat assessed as retention of chlorophyll in excised wheat leaves at 0.1 mmol/L relative to 6-Benzylaminopurine by senescence assay. The assay is classed as functional. The procedure, abridged: (§3)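 Senescence assay measuring chlorophyll retention in excised wheat leaves. DMSO stocks brought to 10^-3 M with water, then diluted in assay medium to a final DMSO of at most 0.2%. Concentrations 10^-4 to 10^-8 M, quintuplicate, repeated at least three times. Response at the optimal concentration normalised to BAP optimum = 100.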

The subject of assay [5] is Nicotiana tabacum. Put plainly: Cytokinin activity in tobacco assessed as stimulation of callus growth at 0.01 mmol/L relative to 6-Benzylaminopurine. The assay is classed as functional. The procedure, abridged:
(§4)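 Stimulation of tobacco callus growth. Compounds dissolved in DMSO, brought to 10^-3 M in water and diluted into medium (DMSO ≤0.2%). Range 10^-4 to 10^-8 M, five replicates per concentration, at least three independent repeats. Activity at the optimal concentration given relative to BAP's optimal response, taken as 100.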

Assay [6] has as its target T1, Histidine kinase 3 (Arabidopsis thaliana) (UniProt Q9C5U1).
T1 sequence (whole entry): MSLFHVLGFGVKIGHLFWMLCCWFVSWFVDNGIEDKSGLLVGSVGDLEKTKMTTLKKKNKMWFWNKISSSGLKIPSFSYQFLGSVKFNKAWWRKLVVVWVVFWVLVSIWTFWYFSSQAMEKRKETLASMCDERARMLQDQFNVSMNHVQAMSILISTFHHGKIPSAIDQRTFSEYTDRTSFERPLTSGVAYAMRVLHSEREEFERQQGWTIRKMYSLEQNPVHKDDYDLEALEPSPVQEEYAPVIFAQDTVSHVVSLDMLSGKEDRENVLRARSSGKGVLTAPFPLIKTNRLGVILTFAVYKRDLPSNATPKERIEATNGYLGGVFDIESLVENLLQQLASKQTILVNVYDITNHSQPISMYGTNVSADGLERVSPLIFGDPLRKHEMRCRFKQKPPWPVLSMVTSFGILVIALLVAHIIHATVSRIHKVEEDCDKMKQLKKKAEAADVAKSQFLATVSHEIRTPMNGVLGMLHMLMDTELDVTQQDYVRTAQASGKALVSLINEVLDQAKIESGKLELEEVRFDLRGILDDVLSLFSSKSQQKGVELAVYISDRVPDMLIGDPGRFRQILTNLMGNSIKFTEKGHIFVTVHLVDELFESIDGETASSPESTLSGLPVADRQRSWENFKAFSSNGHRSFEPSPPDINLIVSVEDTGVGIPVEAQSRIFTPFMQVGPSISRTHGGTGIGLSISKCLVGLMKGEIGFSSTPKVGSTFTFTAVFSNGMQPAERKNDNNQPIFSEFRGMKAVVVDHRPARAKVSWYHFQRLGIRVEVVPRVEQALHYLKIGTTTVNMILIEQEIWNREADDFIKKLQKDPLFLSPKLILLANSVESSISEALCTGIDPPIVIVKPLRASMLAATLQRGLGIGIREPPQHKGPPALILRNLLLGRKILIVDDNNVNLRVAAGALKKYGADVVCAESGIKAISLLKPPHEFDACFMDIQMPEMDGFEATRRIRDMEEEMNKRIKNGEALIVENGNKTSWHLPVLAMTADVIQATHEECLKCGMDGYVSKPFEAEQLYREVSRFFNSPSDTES
Put plainly: Activation of Arabidopsis thaliana AHK3 cytokinin receptor relative to trans-zeatin. On the set-up: concentration or dose not given beside the values. The procedure, abridged: (§5)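 E. coli KMI001 carrying pSTV28-AHK3 or pIN-III-AHK4, precultured overnight at 25 °C in M9 + 0.1% casamino acids to OD600 ~1. Diluted 1:600, compound or solvent added, then incubated at 25 °C for 28 h (AHK3) or 17 h (CRE1/AHK4). Supernatant incubated with 4-methylumbelliferyl β-D-galactoside for 1 h at 37 °C and stopped with Na2CO3. Fluorescence read at 365/460 nm. β-galactosidase expressed as nmol 4-MU × OD600⁻¹ × h⁻¹.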

The target in assay [7] is Histidine kinase 4 (Arabidopsis thaliana) (UniProt Q9C5U0). Put plainly: Activation of Arabidopsis thaliana CRE1/AHK4 cytokinin receptor relative to trans-zeatin. On the set-up: concentration or dose not given beside the values. The procedure, abridged: as §5
Sequence of Histidine kinase 4 (Arabidopsis thaliana) (Q9C5U0 whole entry): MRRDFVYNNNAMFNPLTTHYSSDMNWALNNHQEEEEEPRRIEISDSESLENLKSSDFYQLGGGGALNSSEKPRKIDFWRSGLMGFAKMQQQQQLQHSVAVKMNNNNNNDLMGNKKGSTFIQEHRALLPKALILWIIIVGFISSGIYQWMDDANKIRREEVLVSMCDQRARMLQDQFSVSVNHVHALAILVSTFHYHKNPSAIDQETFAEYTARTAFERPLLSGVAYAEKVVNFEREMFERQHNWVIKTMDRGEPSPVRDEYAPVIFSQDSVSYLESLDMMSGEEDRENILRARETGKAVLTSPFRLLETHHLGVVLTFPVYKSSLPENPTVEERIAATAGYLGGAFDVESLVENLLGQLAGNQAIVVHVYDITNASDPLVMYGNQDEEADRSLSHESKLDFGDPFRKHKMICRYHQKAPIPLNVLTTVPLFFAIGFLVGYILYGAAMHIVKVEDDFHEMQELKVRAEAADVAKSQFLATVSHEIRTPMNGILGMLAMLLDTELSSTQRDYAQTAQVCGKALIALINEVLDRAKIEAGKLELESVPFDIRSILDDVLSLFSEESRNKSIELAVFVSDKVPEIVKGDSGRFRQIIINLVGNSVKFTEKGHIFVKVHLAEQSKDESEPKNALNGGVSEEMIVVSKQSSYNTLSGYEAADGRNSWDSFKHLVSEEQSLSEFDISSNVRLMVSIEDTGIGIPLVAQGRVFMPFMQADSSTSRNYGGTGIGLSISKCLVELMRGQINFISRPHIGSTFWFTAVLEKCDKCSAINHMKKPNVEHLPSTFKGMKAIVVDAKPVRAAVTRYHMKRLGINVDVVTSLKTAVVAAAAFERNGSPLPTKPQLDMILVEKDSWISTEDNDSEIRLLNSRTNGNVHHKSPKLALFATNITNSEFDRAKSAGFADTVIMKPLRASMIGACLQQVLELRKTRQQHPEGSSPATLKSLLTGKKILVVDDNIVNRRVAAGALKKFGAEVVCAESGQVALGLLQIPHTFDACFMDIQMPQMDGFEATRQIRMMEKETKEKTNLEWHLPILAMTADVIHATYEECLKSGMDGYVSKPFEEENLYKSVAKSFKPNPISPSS
Assay [8] has as its system HOS. Put plainly: Antitumor activity against human HOS cells after 72 hrs by Calcein AM assay. The assay is classed as functional, cell-based. A digest of the protocol: as §1
For assay [9], the system named is K562. Put plainly: Antitumor activity against human K562 cells after 72 hrs by Calcein AM assay. The assay is classed as functional, cell-based. The settings on record: K562, 72 h. A digest of the protocol: as §1
Assay [10] can be described thus: Antitumor activity against human MCF cells after 72 hrs by Calcein AM assay. The assay is classed as functional, cell-based. The procedure, abridged:
as §1

For assay [11], the system named is CCRF-CEM. Put plainly: Antitumor activity against human CEM cells after 72 hrs by Calcein AM assay. The assay is classed as functional, cell-based. A digest of the protocol:
as §1

Assay [12] relates to HL-60. Put plainly: Antitumor activity against human HL60 cells after 72 hrs by Calcein AM assay. To be noted: HL-60, 72 h. The assay is classed as functional, cell-based. The procedure, abridged:
as §1

The test system of assay [13] is Nicotiana tabacum. Put plainly: Cytokinin activity in tobacco assessed as stimulation of callus growth at 1 umol/L relative to 6-Benzylaminopurine. The assay is classed as functional. The procedure, abridged: as §4
The subject of assay [14] is B16. Put plainly: Antitumor activity against mouse B16 cells after 72 hrs by Calcein AM assay. The assay is classed as functional, cell-based. To be noted: B16, 72 h. The procedure, abridged:
as §1

In assay [15] the test system is Amaranthus. Put plainly: Cytokinin activity in Amaranthus cotyledons assessed as dark induction of betacyanin synthesis at 0.1 mmol/L relative to 6-Benzylaminopurine. The assay is classed as functional. The procedure, abridged: as §2
Assay [16] deals with Triticum aestivum. Put plainly: Cytokinin activity in wheat assessed as retention of chlorophyll in excised wheat leaves at 0.01 mmol/L relative to 6-Benzylaminopurine by senescence assay. The assay is classed as functional. The procedure, abridged:
as §3

The test system of assay [17] is Triticum aestivum. Put plainly: Cytokinin activity in wheat assessed as retention of chlorophyll in excised wheat leaves at 0.1 umol/L relative to 6-Benzylaminopurine by senescence assay. The assay is classed as functional. A digest of the protocol:
as §3

Assay [18] concerns Nicotiana tabacum. Put plainly: Cytokinin activity in tobacco assessed as stimulation of callus growth at 0.1 mmol/L relative to 6-Benzylaminopurine. The assay is classed as functional. The procedure, abridged: as §4

Consider `OC[C@H]1O[C@@H](n2cnc3c(NCc4cccc(F)c4)ncnc32)[C@H](O)[C@@H]1O`, for which the pIC50 in [1] was under 3.78; in assay [2] it was 4.08; in [8], under 3.78; in assay [9], 5.12; in assay [10], 4.82; in [11], 5.40. Further, in [12], the pIC50 is 6.04. For the same compound, the Activity stood at 92% in [3]; 220% in assay [4]; 91% in assay [5]; 0.99% in [6]; 0.36% in assay [7].
With `OC[C@H]1O[C@@H](n2cnc3c(NCc4ccc(F)cc4)ncnc32)[C@H](O)[C@@H]1O`, the pIC50 was under 3.78 in assay [1]; 4.35 in [2]; 4.88 in assay [8]; 5.57 in assay [9]; 4.68 in assay [10]; 5.90 in assay [11]. The pIC50 in assay [12] was 5.92. In addition, the Activity turned out to be 71% in assay [3]; 148% in assay [4]; 100% in assay [13]; 7.67% in assay [6]; 0.39% in assay [7].
As for `OC[C@H]1O[C@@H](n2cnc3c(NCc4cccc(Cl)c4)ncnc32)[C@H](O)[C@@H]1O`, the pIC50 in assay [1] was under 3.78; in [2], under 3.78; in assay [8] it was under 3.78; in [9], 4.56; in assay [10] it was 4.57; in assay [11], 5.80. Moreover, the pIC50 in assay [12] was 6.12. The Activity in assay [3] worked out at 139%; in [4] it was 72%; in assay [5], 96%; in assay [6] it was 2.63%; in [7], 0.15%.
With `OC[C@H]1O[C@@H](n2cnc3c(NCc4ccc(Cl)cc4)ncnc32)[C@H](O)[C@@H]1O`, the pIC50 is under 3.78 in [1]; under 3.78 in assay [14]; under 3.78 in assay [2]; under 3.78 in assay [8]; 3.66 in [9]; under 3.78 in [10]. Further, the pIC50 is 4.99 in assay [11] and 5.77 in assay [12]. The Activity was 35% in assay [3]; 104% in assay [4]; 46% in [13]; 0.81% in assay [6]; 0.23% in assay [7].
As to `OC[C@H]1O[C@@H](n2cnc3c(NCc4ccccc4Br)ncnc32)[C@H](O)[C@@H]1O`, the pIC50 in assay [1] was under 3.78; in assay [14] it was under 3.78; in assay [2] it was under 3.78; in assay [8], under 3.78; in assay [9], 5.00; in [10], under 3.78. For the same compound, the pIC50 in assay [11] was 4.91; in assay [12] it was 5.18. Moreover, the results for the Activity in [15], in assay [16] and in assay [5] were 147%, 86% and 100%, respectively.
As to `OC[C@H]1O[C@@H](n2cnc3c(NCc4ccccc4F)ncnc32)[C@H](O)[C@@H]1O`, the pIC50 in assay [14] was under 3.78; in assay [2], under 3.78; in assay [8], under 3.78; in [9], 4.48; in assay [10], under 3.78; in assay [11], 5.34. Moreover, the pIC50 in assay [12] is 5.49. Besides, the Activity in assay [3] was 96%; in assay [4], 118%; in assay [13], 100%; in assay [6], 2.91%; in [7], 0.12%.
As for `OC[C@H]1O[C@@H](n2cnc3c(NCc4ccc(O)c(O)c4)ncnc32)[C@H](O)[C@@H]1O`, the figures for the Activity in assay [15], in assay [17] and in [13] were 8%, 17% and 4%, respectively.
Turning to `OC[C@H]1O[C@@H](n2cnc3c(NCc4ccc(Cl)cc4Cl)ncnc32)[C@H](O)[C@@H]1O`, the pIC50 was 3.89 in assay [1]; under 3.78 in assay [14]; under 3.78 in assay [8]; 3.97 in [9]; 3.90 in [10]; 4.06 in assay [11]. Further, the pIC50 in assay [12] is 4.02. Moreover, the Activity in assay [15] is 3%; in assay [16], 5%; in [5], 70%.
In the case of `Cc1ccc(O)c(CNc2ncnc3c2ncn3[C@@H]2O[C@H](CO)[C@@H](O)[C@H]2O)c1`, the pIC50 is under 3.78 in assay [1]; under 3.78 in assay [14]; under 3.78 in assay [8]; 4.78 in assay [9]; under 3.78 in assay [10]; 5.72 in assay [11]. Moreover, the negative-log IC50 (pIC50) in [12] was 4.82. Also, the figures for the Activity in assay [15], in [4] and in [18] were 58%, 164% and 7%, respectively.
As for `OC[C@H]1O[C@@H](n2cnc3c(NCc4ccccc4Cl)ncnc32)[C@H](O)[C@@H]1O`, the pIC50 in assay [14] was under 3.78; in [2] it was under 3.78; in assay [8], under 3.78; in assay [9] it was 4.19; in assay [10], under 3.78; in assay [11], 4.84. In assay [12], the pIC50 was 5.80. Besides, the Activity in assay [3] is 113%; in assay [4] it was 119%; in assay [13] it was 93%; in assay [6], 0.02%; in assay [7] it was 0.04%.
`COc1ccccc1CNc1ncnc2c1ncn2[C@@H]1O[C@H](CO)[C@@H](O)[C@H]1O`: the pIC50 in assay [1] was under 3.78; in assay [14], under 3.78; in assay [2] it was 3.85; in assay [8], under 3.78; in assay [9], 5.05; in [10], under 3.78. Also, the values for the pIC50 in [11] and in assay [12] were 5.49 and 5.64, respectively. The Activity in assay [3] amounted to 86%; in assay [4] it was 198%; in assay [5], 108%; in assay [6], 0.04%; in [7], 0.12%.

A word on the pIC50: it is the IC50 on a negative log10 scale, so that one unit is a factor of ten.
